Source: ChEMBL document CHEMBL1150877, “Total synthesis and biological activities of (+)- and (-)-boscialin and their 1'-epimers” (J Nat Prod, 1998)
Values after ≈ are worked out from the molar mass of the structure shown. Active and inactive are the calls of the source. No cut-off for these calls is given here.

Tests used:
[1] = system: Corynebacterium minutissimum; experiment: Antimicrobial activity against Corynebacterium minutissium ATCC 23348 after 24 hrs by agar diffusion assay; format: functional
Procedure, shortened: (§1)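 Overnight cultures were diluted in 0.9% NaCl and mixed into molten casein soymeal peptone agar at a final 5 × 10⁴–10⁵ CFU/mL, which was layered onto agar plates. Test substances (100 µL of 1 mg/mL in H2O) were placed in 1 cm wells. Plates were incubated at 37 °C for 24 h, and inhibition zone diameters were measured.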

[2] = system: Escherichia coli; experiment: Antimicrobial activity against Escherichia coli NCTC 8196 after 24 hrs by agar diffusion assay; format: functional; procedure, shortened: as §1
[3] = system: Trypanosoma brucei rhodesiense; experiment: Antitrypanosomal activity against blood stream form of Trypanosoma brucei rhodesiense STIB 900 at 100 ug/ml; format: functional, organism-based
[4] = system: Corynebacterium xerosis; experiment: Antimicrobial activity against Corynebacterium xerosis ATCC 373 after 24 hrs by agar diffusion assay; format: functional; procedure, shortened: as §1
[5] = system: Staphylococcus aureus; experiment: Antimicrobial activity against Staphylococcus aureus ATCC 9144 after 24 hrs by agar diffusion assay; format: functional; procedure, shortened: as §1
[6] = Selectivity index, ratio of IC50 for human HT29 cells to IC50 for Trypanosoma brucei rhodesiense STIB 900; format: toxicity, cell-based, HT-29; details: HT29 cells versus Trypanosoma brucei rhodesiense STIB 900, read-out: Ratio IC50
Procedure, shortened: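 The index was calculated as the HT-29 IC50 divided by the T. b. rhodesiense IC50. Both IC50s came from 72 h exposures read by Alamar Blue fluorescence, with linear interpolation.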

[7] = system: Trypanosoma cruzi; experiment: Antitrypanosomal activity against Trypanosoma cruzi MHOM/Br/OO/Y trypomastigotes up to 100 ug/ml after 5 days
[8] = system: Staphylococcus epidermidis; experiment: Antimicrobial activity against Staphylococcus epidermis ATCC 12228 after 24 hrs by agar diffusion assay; format: functional; procedure, shortened: as §1
[9] = system: Candida albicans; experiment: Antimicrobial activity against Candida albicans ATCC 10231 after 24 hrs by agar diffusion assay; format: functional; procedure, shortened: as §1
[10] = system: Leishmania donovani; experiment: Antileishmanial activity against Leishmania donovani MHOM/ET/67/L82 infected in mouse peritoneal macrophages after 5 days
[11] = system: Trypanosoma brucei rhodesiense; experiment: Antitrypanosomal activity against blood stream form of Trypanosoma brucei rhodesiense STIB 900; format: functional, organism-based
Procedure, shortened: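 Bloodstream-form trypanosomes at 200 cells/100 µL were exposed for 72 h to threefold dilutions starting at 100 µg/mL, with 1% DMSO final. MIC was read microscopically as the lowest concentration with no normally shaped or motile cells. For IC50, Alamar Blue was added for a further 2 h, fluorescence was measured, and values were obtained by linear interpolation.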

[12] = system: HT-29; experiment: (§2) Cytotoxicity against human HT-29 cells; format: cell-based; details: Homo sapiens, HT-29
Procedure, shortened: (§3)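 HT-29 cells were seeded at 5000 cells/100 µL in MEM with 10% heat-inactivated FCS at 37 °C and 5% CO2. They were exposed for 72 h to threefold dilutions starting at […], with 1% DMSO final. MIC was read microscopically, and IC50 came from Alamar Blue fluorescence after 2 h by linear interpolation.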

[13] = as §2; format: cell-based; details: human, HT-29 cells; read-out: MIC; procedure, shortened: as §3

CC(=O)/C=C/[C@]1(O)[C@@H](C)C[C@@H](O)CC1(C)C
inhibition zone (IZ) [1]: 18 mm | inhibition zone (IZ) [2]: 2 mm | Activity [3]: inactive | inhibition zone (IZ) [4]: 13 mm | inhibition zone (IZ) [5]: 10.5 mm | selectivity ratio [6]: 0.3 | Activity [7]: inactive | inhibition zone (IZ) [8]: 8 mm | inhibition zone (IZ) [9]: 4.5 mm | Activity [10]: inactive | IC50 [11]: 31 mg/L (≈ 137 µM) | MIC [11]: 100 mg/L (≈ 442 µM) | IC50 [12]: 8.1 mg/L (≈ 35.8 µM) | MCC [13]: 56 µg/mL

CC(=O)/C=C/[C@@]1(O)[C@@H](C)C[C@@H](O)CC1(C)C
inhibition zone (IZ) [1]: 5 mm | inhibition zone (IZ) [2]: 1 mm | Activity [3]: inactive | inhibition zone (IZ) [4]: 3 mm | inhibition zone (IZ) [5]: 3 mm | selectivity ratio [6]: 1 | Activity [7]: inactive | inhibition zone (IZ) [8]: 0 mm | inhibition zone (IZ) [9]: 5 mm | IC50 ([10]; 5 d): 77 mg/L (≈ 340 µM) | IC50 [11]: 18 mg/L (≈ 79.5 µM) | MIC [11]: 100 mg/L (≈ 442 µM) | IC50 [12]: 17 mg/L (≈ 75.1 µM) | MCC [13]: > 100 µg/mL

CC(=O)/C=C/[C@@]1(O)[C@H](C)C[C@H](O)CC1(C)C [BOSCIALIN]
inhibition zone (IZ) [1]: 9.5 mm | inhibition zone (IZ) [2]: 1 mm | IC50 [3]: 1.9 mg/L (≈ 8.4 µM) | MIC [3]: 11 mg/L (≈ 48.6 µM) | inhibition zone (IZ) [4]: 2 mm | inhibition zone (IZ) [5]: 2.5 mm | selectivity ratio [6]: 23 | Activity [7]: inactive | inhibition zone (IZ) [8]: 0 mm | inhibition zone (IZ) [9]: 4 mm | Activity [10]: inactive | IC50 [11]: 1.9 mg/L (≈ 8.4 µM) | MIC [11]: 11 mg/L (≈ 48.6 µM) | IC50 [12]: 43 mg/L (≈ 190 µM) | MCC [13]: > 100 µg/mL

CC(=O)/C=C/[C@]1(O)[C@H](C)C[C@H](O)CC1(C)C [EPIBOSCIALIN]
inhibition zone (IZ) [1]: 20 mm | inhibition zone (IZ) [2]: 1.5 mm | IC50 [3]: 0.9 mg/L (≈ 3.98 µM) | MIC [3]: 3.7 mg/L (≈ 16.3 µM) | inhibition zone (IZ) [4]: 12 mm | inhibition zone (IZ) [5]: 10 mm | selectivity ratio [6]: 9.4 | Activity [7]: inactive | inhibition zone (IZ) [8]: 8 mm | inhibition zone (IZ) [9]: 15.5 mm | Activity [10]: inactive | IC50 [11]: 0.9 mg/L (≈ 3.98 µM) | MIC [11]: 3.7 mg/L (≈ 16.3 µM) | IC50 [12]: 8.5 mg/L (≈ 37.6 µM) | MCC [13]: 56 µg/mL

Nc1nc(N)nc(Nc2ccc([As]3SCC(CO)S3)cc2)n1 (stereo not drawn) [MELARSOPROL]
selectivity ratio [6]: 9000 | IC50 [11]: 0.0004 mg/L | MIC [11]: 0.011 mg/L | IC50 [12]: 3.6 mg/L | MCC [13]: 11 µg/mL
